Results: BindingDB's records for doi:10.1016/j.bmcl.2007.12.018 (Novartis Institute For Biomedical Research, 2008)
pIC50: −log10 of the molar value.

These molecules were tested against RAC-alpha serine/threonine-protein kinase (Homo sapiens, UniProt P31749) (assay: Inhibition of phosphorylation of T308-PKB in human U87MG cells by ELISA).
Method in brief: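 Cell capture ELISA for phospho-T308 PKB in U87MG cells; IC50 determined.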

Chain of RAC-alpha serine/threonine-protein kinase (P31749 whole entry): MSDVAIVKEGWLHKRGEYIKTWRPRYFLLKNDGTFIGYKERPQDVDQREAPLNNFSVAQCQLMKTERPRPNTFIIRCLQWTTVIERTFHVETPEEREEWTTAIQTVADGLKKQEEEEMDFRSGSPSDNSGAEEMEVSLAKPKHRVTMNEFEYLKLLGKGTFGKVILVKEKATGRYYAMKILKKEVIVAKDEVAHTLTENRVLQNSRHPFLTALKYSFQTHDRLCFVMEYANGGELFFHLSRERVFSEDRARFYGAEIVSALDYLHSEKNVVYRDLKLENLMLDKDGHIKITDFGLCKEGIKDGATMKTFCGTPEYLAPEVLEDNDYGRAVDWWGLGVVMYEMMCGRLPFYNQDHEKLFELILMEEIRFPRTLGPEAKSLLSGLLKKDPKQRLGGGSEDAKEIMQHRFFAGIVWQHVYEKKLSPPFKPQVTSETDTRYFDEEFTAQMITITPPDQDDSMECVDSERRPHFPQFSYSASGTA

| pIC50 | SMILES |
| --- | --- |
| 7.48 | Cn1c(=O)n(-c2ccc(C(C)(C)C#N)cc2)c2c3cc(C#Cc4cccnc4)ccc3ncc21 |
| 7.35 | Cc1nc2cnc3ccc(C#Cc4cccnc4)cc3c2n1-c1ccc(C(C)C#N)cc1 (centres undefined) |
| 7.11 | Cc1nc2cnc3ccc(C#Cc4cccnc4)cc3c2n1-c1ccc(CC#N)cc1 |
| 6.86 | CCc1nc2cnc3ccc(C#Cc4cccnc4)cc3c2n1-c1ccc(CC#N)cc1 |
